Data reported in ChEMBL document CHEMBL4304819, “Natural product pectolinarigenin exhibits potent anti-metastatic activity in colorectal carcinoma cells in vitro and in vivo” (2019).
The source made the active and inactive calls. The calls are words filed in the database; no cut-off is given here.

Experiments:
CT26 [1] = assay: Anticlonogenic activity against mouse CT26 cells assessed as reduction in colony formation up to 40 uM incubated for 24 hrs supplemented with fresh medium containing compound every 3 days for 12 days by crystal violet staining-based microscopic analysis; format: functional, cell-based
Summary of the method: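 Cells seeded at 400–800 per well in 6-well plates; after 24 h, treated with 0–40 μM in fresh medium (with or without compound) replaced every three days for 12 days. Colonies fixed in methanol, stained with 0.5% crystal violet for 15 min and counted by microscope; reported as surviving colonies, mean ± SD of three experiments.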

HCT-116 [2] = assay: Inhibition of colony formation in human HCT116 cells assessed as reduction in number of colonies up to 40 uM incubated for 24 hrs supplemented with fresh medium containing compound every 3 days for 12 days by crystal violet staining-based microscopic analysis; format: functional, cell-based
Summary of the method: (§1)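 400–800 cells per well seeded in 6-well plates; after 24 h, PEC (0–40 μM) added. Medium with or without compound replaced every three days for 12 days. Colonies washed in cold PBS, fixed in methanol, stained 15 min with 0.5% crystal violet and counted under a microscope. Mean ± SD of three experiments.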

SW48 = assay: Inhibition of colony formation in human SW48 cells assessed as reduction in number of colonies up to 40 uM incubated for 24 hrs supplemented with fresh medium containing compound every 3 days for 12 days by crystal violet staining-based microscopic analysis; format: functional, cell-based; summary of the method: as §1
HCT-116 [3] = assay: Induction of apoptosis in human HCT116 cells assessed as nuclear fragmentation up to 40 uM after 48 hrs by Hoechst 33258 staining-based fluorescent microscopic analysis; format: functional, cell-based
Summary of the method: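 Cells (1–2 × 10^5 per well) plated on 18-mm coverslips in six-well plates for 24 h, treated at various concentrations for 48 h, washed with cold PBS, fixed 15 min in 4% paraformaldehyde, stained with Hoechst 33258 (5 μg/ml); condensed/fragmented nuclei scored by fluorescence microscopy (10×); stained positive cells, mean ± SD of three experiments.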

CT26 [4] = assay: Induction of apoptosis in mouse CT26 cells assessed as nuclear fragmentation up to 40 uM after 48 hrs by Hoechst 33258 staining-based fluorescent microscopic analysis; format: functional, cell-based
Summary of the method: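 CT26 cells plated at 1–2 × 10^5 per well on 18-mm coverslips in six-well plates for 24 h, then treated 48 h with PEC. Washed in cold PBS, fixed 15 min in 4% paraformaldehyde, stained with Hoechst 33258 (5 μg/ml). Nuclear morphology viewed by fluorescence microscopy (10×); positive cells counted, mean ± SD of three experiments.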

CT26 [5] = assay: Induction of apoptosis in mouse CT26 cells assessed as viable cells at 10 uM after 48 hrs by Annexin V-FITC/propidium iodide staining-based flow cytometric analysis (reference value: 88.9 %); format: functional; settings: CT26, 48 h, read-out: Activity
Summary of the method: (§2)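 CT26 cells seeded at 1–2 × 10^5 per well in six-well plates for 24 h, then exposed to PEC (0–40 μM) for 24 or 48 h. Cells harvested, washed twice in cold PBS, stained with Annexin V-FITC/PI and read by flow cytometry. Early apoptotic = Annexin V+ only; late apoptotic = Annexin V+/PI+. Mean ± SD of three experiments.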

CT26 [6] = assay: Induction of apoptosis in mouse CT26 cells assessed as late apoptotic cells at 10 uM after 48 hrs by Annexin V-FITC/propidium iodide staining-based flow cytometric analysis (reference value: 6.49 %); format: functional; summary of the method: as §2
CT26 [7] = assay: Induction of apoptosis in mouse CT26 cells assessed as late apoptotic cells at 20 uM after 48 hrs by Annexin V-FITC/propidium iodide staining-based flow cytometric analysis (reference value: 6.49 %); format: functional; summary of the method: as §2
HCT-116 [8] = assay: Induction of apoptosis in human HCT116 cells assessed as early apoptotic cells at 20 uM after 48 hrs by Annexin V-FITC/propidium iodide staining-based flow cytometric analysis (reference value: 1.23 %); format: functional
Summary of the method: (§3)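 Cells (1–2 × 10^5 per well) seeded in six-well plates 24 h, treated at 0–40 μM for 24 h or 48 h, harvested, washed twice in cold PBS, stained with Annexin V-FITC/PI and analysed by flow cytometry; early (Annexin V only) and late (Annexin V and PI) apoptotic fractions quantified; three experiments.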

HCT-116 [9] = assay: Induction of apoptosis in human HCT116 cells assessed as necrotic cells at 20 uM after 48 hrs by Annexin V-FITC/propidium iodide staining-based flow cytometric analysis (reference value: 8.24 %); format: functional; summary of the method: as §3
HCT-116 [10] = assay: Induction of apoptosis in human HCT116 cells assessed as late apoptotic cells at 40 uM after 48 hrs by Annexin V-FITC/propidium iodide staining-based flow cytometric analysis (reference value: 3.87 %); format: functional; summary of the method: as §3
CT26 [11] = assay: Induction of apoptosis in mouse CT26 cells assessed as increase in cleaved caspase-3 expression after 48 hrs by Western blot analysis; format: functional, cell-based
Summary of the method: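 CT26 cells exposed 48 h to PEC at 0, 10, 20 and 40 μM, washed twice in cold PBS, lysed in RIPA. Protein measured by Lowry and equalized, run on SDS-PAGE, blotted to PVDF. Blocked 1 h at 37 °C, primary antibodies (Bax, Bcl-2, pro-caspase-3, cleaved caspase-3) overnight at 4 °C, secondary 1 h, ECL detection, densitometry.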

CT26 [12] = assay: Induction of apoptosis in mouse CT26 cells assessed as decrease in pro-caspase-3 expression up to 40 uM after 48 hrs by Western blot analysis; format: functional, cell-based
Summary of the method: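 Cells treated 48 h at 0, 10, 20 and 40 μM, washed in cold PBS, lysed in RIPA; protein equalized by Lowry assay, resolved by SDS-PAGE, transferred to PVDF, blocked 1 h at 37 °C, primary antibody overnight at 4 °C, secondary 1 h, ECL detection, densitometry. β-actin loading control.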

CT26 [13] = assay: Antitumor activity against mouse CT26 cells allografted in Balb/c mouse assessed as inhibition of Ki-67 positive cells in tumour tissue at 25 to 50 mg/kg, ip administered daily for 14 days starting from 6 days post implantation by immunohistochemical analysis; format: functional, organism-based
Summary of the method: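 Female BALB/c mice (6–8 weeks) injected ip with 5 × 10^5 CT26 cells; from day 6, randomized (eight per group) to ip vehicle, 25 or 50 mg/kg once daily for 14 days. Abdominal circumference and body weight every 3 days; abdominal nodules counted by eye and weighed; spleens assessed; paraffin tumour sections immunostained (Ki-67, MMP-9, p-Stat3) with DAB detection.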

CT26 [14] = assay: Antimetastatic activity against mouse CT26 cells allografted in Balb/c mouse assessed as decrease in CD11b-positive/Gr1-positive myeloid cells level in tumour at 25 mg/kg, ip administered daily for 14 days starting from 6 days post implantation flow cytometric analysis (reference value: 10 %); format: functional; parameters: scale not given: the % may be the effect or the level left
CT26 [15] = assay: Antimetastatic activity against mouse CT26 cells allografted in Balb/c mouse assessed as decrease in CD11b-positive/Gr1-positive myeloid cells level in tumour at 50 mg/kg, ip administered daily for 14 days starting from 6 days post implantation flow cytometric analysis (reference value: 10 %); format: functional; parameters: scale not given: the % may be the effect or the level left
CT26 [16] = assay: Antimetastatic activity against mouse CT26 cells allografted in Balb/c mouse assessed as increase in infiltration of CD8+ T cells in blood at 50 mg/kg, ip administered daily for 14 days starting from 6 days post implantation flow cytometric analysis (reference value: 1.35 %); format: functional
CT26 [17] = assay: Antimetastatic activity against mouse CT26 cells allografted in ip dosed Balb/c mouse assessed as decrease in CD11b-positive/Gr1-positive myeloid cells level in peripheral blood administered daily for 14 days starting from 6 days post implantation by flow cytometric analysis; format: functional, organism-based

`COc1ccc(-c2cc(=O)c3c(O)c(OC)c(O)cc3o2)cc1` [PECTOLINARIGENIN] was tested. Which inhibition (CT26 [1]) did it give?
The inhibition was “Active”.

And the inhibition (HCT-116 [2])?
Its inhibition is “Active”.

What about the inhibition (SW48) of the same compound?
The inhibition was “Active”.

What about the Activity (HCT-116 [3]) of the same compound?
Its Activity is “Active”.

And the Activity (CT26 [4])?
The Activity was “Active”.

What about the viability at 10 µM (CT26 [5]) of the same compound?
The viability at 10 µM was 77.1%.

And the Activity (CT26 [6])?
Its Activity is 15.5%.

What about the Activity (CT26 [7]) of the same compound?
Its Activity is 12.4%.

And the Activity (HCT-116 [8])?
The Activity was 8.86%.

What about the Activity (HCT-116 [9]) of the same compound?
Its Activity is 4.55%.

What about the Activity (HCT-116 [10]) of the same compound?
Its Activity is 9.67%.

What about the Activity (CT26 [11]) of the same compound?
The Activity was “Dose-dependent effect”.

What about the Activity (CT26 [12]) of the same compound?
Its Activity is “Active”.

And the inhibition (CT26 [13])?
The inhibition was “Active”.

What about the Activity (CT26 [14]) of the same compound?
The Activity was 7.4%.

And the Activity (CT26 [15])?
The Activity was 6.47%.

What about the Activity (CT26 [16]) of the same compound?
The Activity was 4.17%.

What about the Activity (CT26 [17]) of the same compound?
The Activity was “Dose-dependent effect”.
